EBI2 antag: EBI2 receptor antagonists, beta-arrestin recruitment, primary screen, cell-based, luminescence, 7a,25-OHC stimulation, uHTS; G-protein coupled receptor 183 (Homo sapiens), P32249; 7a,25-OHC stimulated; inhibition, % at 5 µM; 360,000 compounds, 0.81% hits; AID 651636, 2012; in the data active = inhibition above about 38%;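 note: enzyme fragment complementation signal reports receptor beta-arrestin coupling in cells; 0% = agonist plus DMSO wells and 100% = wells without agonist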
CXCR6 block: CXCR6 receptor inhibitors, primary screen, cell-based, beta-arrestin, luminescence, CHO-K1 PathHunter, 1536-well; inhibition, % at 20 µM; 360,000 compounds, 0.36% hits; C-X-C chemokine receptor type 6 (Homo sapiens), O00574; in the data active = inhibition above about 34%, passing the limit was not always enough;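 note: antagonist mode with CXCL16 agonist at 10 nM final; 0% = 10 nM CXCL16 with DMSO and 100% = unstimulated wells without agonist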
Target sequence (O00574 whole entry, looked up): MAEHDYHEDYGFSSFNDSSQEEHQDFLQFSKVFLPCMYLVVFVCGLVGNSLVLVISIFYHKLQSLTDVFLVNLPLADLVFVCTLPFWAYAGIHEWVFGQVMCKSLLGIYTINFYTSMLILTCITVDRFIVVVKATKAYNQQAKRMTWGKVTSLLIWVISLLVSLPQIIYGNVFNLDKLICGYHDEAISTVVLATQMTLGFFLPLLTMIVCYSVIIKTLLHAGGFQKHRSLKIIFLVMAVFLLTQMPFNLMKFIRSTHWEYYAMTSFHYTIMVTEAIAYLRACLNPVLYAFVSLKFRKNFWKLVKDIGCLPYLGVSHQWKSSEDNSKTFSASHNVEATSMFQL
CCR6 antag: CCR6 receptor antagonists, primary screen, cell-based, CHO-K1, luminescence, beta-arrestin, uHTS | C-C chemokine receptor type 6 (Homo sapiens), P51684 | CHO-K1 CCR6 PathHunter beta-arrestin, CCL20-stimulated | inhibition, % at 20 µM | 340,000 compounds, 0.49% hits | AID 493098, 2011;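 active = compounds whose inhibition of the agonist-driven luminescence signal at 20 µM reaches about 50%, limit read from the data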;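 note: cells stimulated with CCL20 at 14 nM final; plate controls were DMSO with CCL20 for no effect and DMSO without agonist for full effect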
APJ agonist: agonists of human apelin receptor APJ, primary screen, CHO-K1 cells, PathHunter beta-arrestin, luminescence; P35414; activation, % at 20 µM; 0% DMSO wells, 100% apelin; 330,000 compounds, 0.11% hits;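 active = activation more than six SD over the plate average, tested at 20 µM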;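 note: 0% = DMSO alone and 100% = apelin-13 at 10 nM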
Target sequence (P35414 whole entry, looked up): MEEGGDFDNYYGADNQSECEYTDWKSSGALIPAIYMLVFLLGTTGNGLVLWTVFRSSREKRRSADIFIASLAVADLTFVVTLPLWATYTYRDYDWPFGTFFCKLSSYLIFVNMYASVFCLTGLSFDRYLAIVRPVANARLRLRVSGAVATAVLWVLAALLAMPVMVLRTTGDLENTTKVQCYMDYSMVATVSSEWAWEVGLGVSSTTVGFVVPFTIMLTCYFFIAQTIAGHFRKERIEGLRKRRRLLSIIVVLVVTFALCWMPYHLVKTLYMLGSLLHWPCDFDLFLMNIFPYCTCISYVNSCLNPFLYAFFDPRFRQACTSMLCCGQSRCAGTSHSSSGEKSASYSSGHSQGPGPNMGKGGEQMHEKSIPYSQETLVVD
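Test system – PathHunter CHO-K1 APJ (AGTRL-1) beta-arrestin reporter cells · Input – 1000 cells/well · Compound – single test compound dose, 20 µM final, 1% DMSO · Times – compound stimulation 90 min at 25 °C, detection 60 min · Technique – beta-gal luminescence · Read-out basis – APJ–arrestin association signal · Control set – negative DMSO alone, positive Apelin-13 at 10 nM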
APJ antagonist: antagonists of human apelin receptor APJ, primary screen, CHO-K1 cells, beta-arrestin complementation, luminescence. inhibition, % at 20 µM. 330,000 compounds, 0.32% hits. AID 2521, 2010;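 active = inhibition above about 40% at 20 µM, limit read from the data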;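 note: cells challenged with 10 nM apelin-13 agonist together with compound; plate controls were apelin-13 plus DMSO wells for no effect and DMSO wells lacking apelin-13 for full effect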
APJ antag conf: APJ antagonists blocking beta-arrestin recruitment, confirmation, cell-based, luminescence, single concentration, uHTS hits | shares compounds with APJ antagonist | antagonist mode | inhibition, % at 20 µM | 950 compounds, 66% hits; in the data active = inhibition above about 50%
CXCR6 antag conf: CXCR6 receptor antagonists, confirmation, cell-based, single concentration, beta-arrestin, luminescence; inhibition, % at 20 µM; 700 compounds, 65% hits; CHO-K1 CXCR6 PathHunter beta-arrestin; shares compounds with CXCR6 block; AID 602409, 2012;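 active = mean inhibition over four retests above 40%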;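 note: receptor stimulated with 10 nM CXCL16 agonist; beta-galactosidase fragment complementation upon beta-arrestin recruitment to receptor; plate controls were CXCL16 plus DMSO for no effect and DMSO without CXCL16 for full effect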
EBI2 antag conf: EBI2 antagonist hit retest, beta-arrestin, confirmation, cell-based, single concentration, luminescence, 7a,25-OHC stimulation; shares compounds with EBI2 antag; 7a,25-OHC antagonism; inhibition, % at 5 µM; 2,400 compounds, 29% hits; AID 651997, 2013;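 active = inhibition of at least 50%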
EBI2 agonist: EBI2 agonist activity of antagonist hits, confirmation, counter-screen for EBI2 antagonist project, cell-based, single concentration, agonist mode, luminescence; shares compounds with EBI2 antag; EBI2-expressing cells, 60 min; 0% vehicle, 100% 7α,25-dihydroxycholesterol control; activation, % at 5 µM; 2,400 tested, under 10 active; AID 652000, 2013;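 active = activation of at least 50%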
bGal counter: E. coli beta-galactosidase enzyme inhibition, confirmation, counter-screen for EBI2 antagonist project, biochemical, luminescence, single concentration; shares compounds with EBI2 antag; purified beta-galactosidase, luminescent Galacton Star, 15 min; inhibition, % at 5 µM; 2,400 compounds, 1% hits;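 active = replicate-average signal at least 3 plate SD below neutral wells, shown as high inhibition, flagging enzyme-inhibiting false positives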;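 note: 0% = DMSO wells with enzyme and 100% = wells lacking enzyme; higher means stronger loss of beta-gal luminescence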
* = called active by the depositor; / = no result given. Compounds with a hit are over-represented: about 1.5% of the library has one in this group of screens.

SMILES	EBI2 antag	CXCR6 block	CCR6 antag	APJ agonist	APJ antagonist	CXCR6 antag conf	others
O=C(Nc1ccc(Cl)cc1)Nc1nnc(CSCc2ccccc2Cl)s1	-5.1	-9.7	0.6	2.1	-44.5	/
CCOCCn1c(CN2CCN(C)CC2)nc2c1c(=O)n(C)c(=O)n2C	0.6	14.5	-2.1	-3.6	-0.8	/
Cc1cccc(OCCOC(=O)C2CCN(S(=O)(=O)c3ccc(C)c(C)c3)CC2)c1	22.4	12.9	26.4	-0.6	-12.6	/
C/C(=N/NC(=O)c1ccc(C(C)(C)C)cc1)c1ccccn1	74.3*	77.4*	93.8*	-18.7	69.1*	82.2*	APJ antag conf=88.2*;EBI2 antag conf=87.0*;EBI2 agonist=-3.4;bGal counter=6.6
C#CCOc1ccc(/C=C2\SC(=S)N(Cc3cccnc3)C2=O)cc1	-10.6	8.9	9.3	3.8	9.9	/
Cc1c(Nc2cc(Cl)c3nonc3c2[N+](=O)[O-])c(=O)n(-c2ccccc2)n1C	60.9*	88.2*	91.1*	-6.6	83.1*	104.7*	APJ antag conf=115.0*
COCCN(C(=S)Nc1ccc(C)cc1)C(C)c1ccco1 (stereo not drawn)	-3.9	9.0	14.8	-1.5	-3.2	/
O=C(c1cc2cc(Cl)ccc2[nH]1)N1CCCCC1	27.3	-5.3	13.2	-1.8	16.6	/
O=C1C(Cc2ccccc2)Nc2ncnc(N3CCN(c4ccccc4)CC3)c2N1Cc1ccc(Cl)cc1 (stereo not drawn)	64.6*	67.9*	77.6*	-16.8	65.4*	69.8*	APJ antag conf=103.9*;EBI2 antag conf=70.6*;EBI2 agonist=-3.6;bGal counter=39.4*
Cc1ccc(CNC(=O)COC(=O)c2cnc(C)cn2)cc1	-4.5	-10.8	10.3	-0.9	-6.4	/
O=S(=O)(NNc1ncc(C(F)(F)F)cc1Cl)c1ccc(F)cc1F	-4.9	-3.2	-16.3	-0.2	29.8	/
CN(C)c1ccc(N=Nc2ccc(S(=O)(=O)O)cc2)c2ccccc12	12.4	42.4*	62.0*	-8.1	41.0*	/	APJ antag conf=92.3*
C/C(=N\NC(=O)Cn1c(-c2ccccn2)nc2ccccc21)c1ccccc1	7.9	45.5*	60.3*	-8.5	46.6*	47.2*	APJ antag conf=71.6*
COc1ccc(C(=O)/C(=C\c2ccco2)N2C=CC=CC2=C(C#N)C#N)cc1	54.0*	83.5*	100.2*	-7.9	85.6*	102.9*
COc1ccc(CN2C(=O)C(Cc3ccccc3)Nc3ncnc(N4CCN(c5ccccc5)CC4)c32)cc1 (stereo not drawn)	44.1*	70.4*	80.1*	-20.7	52.9*	68.2*	APJ antag conf=110.0*;EBI2 antag conf=39.8;EBI2 agonist=-1.8;bGal counter=32.5*
COc1ccc(CNC(=O)CN(C(=O)c2snc(C(N)=O)c2N)c2ccc(F)cc2)cc1	2.7	8.8	8.9	0.8	-9.8	/
CCOC(=O)c1sc(NC(=O)c2c(C)nn(Cc3ccccc3)c2C)cc1C	8.9	0.8	-7.6	0.5	11.8	/
O=C(NCc1ccccc1)C(c1ccccc1)n1c(=O)c(-c2cc3ccccc3[nH]2)nc2ccccc21 (stereo not drawn)	-13.0	/	/	/	/	/
CC(=O)Nc1ccc(S(=O)(=O)NCC2CCC(C(=O)NCCCOC(C)C)CC2)cc1 (stereo not drawn)	/	/	-4.2	-3.7	3.3	/
CCc1ccc(C(=O)NNc2ccc(F)cc2)cc1	5.0	14.2	16.1	-7.9	29.7	/
CCN(CC)C(=S)Nc1ccc(OC(F)F)cc1	22.2	2.3	8.8	0.5	-15.4	/
CSc1ccc(S(=O)(=O)N2CCC(C(=O)N3CCOCC3)CC2)cc1	-10.2	-2.9	0.7	-4.2	-6.7	/
C=CCN(C(=O)c1csnn1)C(C(=O)NC1CCCCC1)c1ccccc1 (stereo not drawn)	5.4	1.7	7.2	-0.4	-25.2	/
CCCN(CCC)Cc1cc(=O)oc2cc(OC)ccc12	5.2	-6.1	/	/	/	/
CC1(C)CC(=O)C2=C(C1)OC1=C(C(=O)CC(C)(C)C1)C2c1ccc(O)cc1O	-5.3	65.5*	92.6*	-4.3	51.9*	87.7*	APJ antag conf=104.9*
SMILES	EBI2 antag	CXCR6 block	CCR6 antag	APJ agonist	APJ antagonist	CXCR6 antag conf	others
O=C(NNC(=O)C12CC3CC(CC(C3)C1)C2)c1ccccn1	-1.9	70.8*	91.5*	-7.9	48.5*	79.2*	APJ antag conf=68.9*
O=[N+]([O-])c1cnc(Sc2ccncn2)s1	25.6	75.0*	80.5*	13.9	54.7*	/	APJ antag conf=67.3*
Cc1ccc(OCCN2C(=O)c3ccccc3C2=O)c([N+](=O)[O-])c1	61.6*	52.8*	46.3	-4.8	47.9*	58.3*	APJ antag conf=66.2*;EBI2 antag conf=51.7*;EBI2 agonist=-0.2;bGal counter=7.4
CCc1ccc(C(=O)NNc2ccc(C)c(Cl)c2)cc1	46.2*	9.5	38.4	-9.2	52.7*	/	APJ antag conf=80.5*;EBI2 antag conf=22.9;EBI2 agonist=-2.7;bGal counter=-8.1
CC(=O)N1N=C(c2cccs2)CC1c1cccc([N+](=O)[O-])c1 (stereo not drawn)	24.9	50.0*	61.6*	-7.7	53.2*	54.2*	APJ antag conf=52.1*
O=C(Nc1ccc(F)cc1)c1nc(S(=O)(=O)Cc2ccccc2)ncc1Cl	41.8	61.6*	77.6*	-6.2	40.3*	67.2*	APJ antag conf=84.4*
Cc1ccccc1NC(=O)c1ccc(Nc2c([N+](=O)[O-])cc([N+](=O)[O-])c3ccccc23)cc1	21.6	41.9*	59.6*	-4.9	57.3*	/	APJ antag conf=89.6*
N=C1S/C(=C\c2ccco2)C(=O)N1c1nccs1	-2.6	65.7*	83.2*	-8.5	44.1*	76.6*	APJ antag conf=65.5*
Cc1cc(C(=O)NNC(=O)c2ccc(Cl)c(S(N)(=O)=O)c2)c(C)o1	-3.7	-0.2	6.6	-0.7	16.5	/
CCc1ccccc1Nc1nc2ccccc2[nH]1	-20.3	-4.6	-23.9	14.0	7.8	/
CCCOc1cccc(C2C(C(=O)c3cc4ccccc4o3)=C(O)C(=O)N2c2cc(C)on2)c1 (stereo not drawn)	-2.4	-1.5	5.1	-4.1	47.1*	/	APJ antag conf=35.1
CCc1c(O)nc(SCC(=O)NCc2ccco2)[nH]c1=O	2.3	3.3	-0.9	-0.8	0.9	/
C/C(=N\NC(=O)c1cccc(Br)c1)c1ccccn1	67.1*	30.6	65.3*	-18.1	66.6*	/	APJ antag conf=59.3*;EBI2 antag conf=81.8*;EBI2 agonist=-1.9;bGal counter=9.1
